Assay outcomes: PubChem, several laboratories
DNMT1 inh – DNMT1 (human) enzyme inhibition | inhibition (reported as % activation of signal), % at 10 µM | 0.83% of 360,000 active | DNMT1 molecular beacon, Hinp1I cleavage, fluorescence | AID 588458; in the data active = inhibition above about 50%
Scp1 inh – inhibitors of human Scp-1 phosphatase; 0.88% of 340,000 active; Recombinant Scp1, phosphopeptide, malachite green phosphate absorbance; inhibition, % at 20 µM; Q9GZU7;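 active = inhibition above about 50% at 20 µM, limit read from the data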
Target sequence (Q9GZU7 76-261 limits assumed): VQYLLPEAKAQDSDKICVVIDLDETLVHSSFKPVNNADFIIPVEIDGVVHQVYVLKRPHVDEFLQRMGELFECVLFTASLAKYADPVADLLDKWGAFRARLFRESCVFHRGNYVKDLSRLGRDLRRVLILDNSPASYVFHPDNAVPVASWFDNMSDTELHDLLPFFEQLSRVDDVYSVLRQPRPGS
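System: truncated SCP-1 phosphatase (76-261aa); medium: Tris acetate buffer pH 5.5 with MgCl2 and Tween-20; incubation: 45 min room-temperature reaction, 5 min colour, 30 min stabiliser; compound: single 20 µM dose, 1% DMSO; reagent: Phosphorylated 17-residue peptide substrate; read-out: % inhibition at 20 µM; technique: colorimetric free-phosphate detection, absorbance 630 nm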
STEP inh – inhibitors of human striatal-enriched phosphatase STEP. recombinant STEP, OMFP fluorogenic substrate, fluorescence. inhibition, % at 20 µM. 0.25% of 360,000 active. AID 588621;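 active = inhibition at 20 µM, scaled per plate between control wells, above about 37%, limit read from the data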
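System: STEP phosphatase, cell-free reaction; Buffer or medium: Bis-Tris pH 6.0 buffer with DTT, detergent; Incubation: 20 min at room temperature, dark; Measured by: fluorescence, 480/540 nm.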
SUMO1 PPI mod – SUMO1-SIM interaction modulation; P63165; AID 602429; 0.33% of 360,000 active; inhibition, % at 20 µM; SUMO1 binding to a labelled peptide, TR-FRET, 1 h; in the data active = inhibition above about 37%
Target sequence (P63165 whole entry, looked up): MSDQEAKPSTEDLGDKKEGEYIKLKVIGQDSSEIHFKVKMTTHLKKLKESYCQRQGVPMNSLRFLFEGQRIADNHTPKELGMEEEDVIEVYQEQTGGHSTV
LMPTP block – blocks human LMPTP phosphatase; recombinant LMPTP-A, OMFP fluorogenic substrate, fluorescence intensity; inhibition, % at 20 µM; 0.22% of 360,000 active;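 active = compounds that cut the enzyme signal by at least half of the control window in the single-dose screen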
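material = LMPTP-A | quantity = 0.625 nM enzyme | reagent = OMFP substrate, 400 µM final | buffer or medium = Bis-Tris pH 6.0, DTT, detergent | detection = endpoint fluorescence intensity from OMFP dephosphorylation | dosing = single 20 µM dose | read-out basis = % inhibition relative to no-enzyme and uninhibited control wells | control set = no-enzyme and uninhibited controls | timing = 50 min at room temperature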
CASP6 VEID inh – blocks human caspase-6 cleavage activity; P55212; purified caspase-6, Z-VEID-R110 cleavage fluorescence; inhibition, % at 12.5 µM; 0.53% of 350,000 active; AID 686996;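 active = mean inhibition across replicates at least about 35%, with every replicate also reaching that limit, limit read from the data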
Target sequence (P55212 24-179 limits assumed): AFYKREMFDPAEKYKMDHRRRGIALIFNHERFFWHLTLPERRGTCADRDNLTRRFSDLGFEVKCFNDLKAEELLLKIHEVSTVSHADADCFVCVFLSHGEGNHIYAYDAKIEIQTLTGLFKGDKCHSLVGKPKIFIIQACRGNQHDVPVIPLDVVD
Target sequence (P55212 194-293 limits assumed): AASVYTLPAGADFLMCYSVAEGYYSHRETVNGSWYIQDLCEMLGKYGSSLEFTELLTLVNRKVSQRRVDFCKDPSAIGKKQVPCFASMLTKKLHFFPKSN
Scp-1 conf – Scp-1 (human) inhibition, single-dose confirmed | shares compounds with Scp1 inh | 61% of 2,500 active | recombinant SCP-1 catalytic domain, phosphate release, malachite green absorbance | AID 540281 | inhibition, % at 20 µM
MG interference – interferes with malachite green readout, flagging false Scp-1 hits. Colorimetric interference counterscreen, malachite green absorbance 630 nm. shares compounds with Scp1 inh. apparent inhibition (interference), % at 20 µM. 2,500 tested, under 10 active;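 also: compounds added after enzyme reaction finished so only phosphate colour detection is probed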
Scp-1 Tm shift – validation of human Scp-1 inhibitors by thermal shift binding; shares compounds with Scp1 inh; Recombinant SCP1, Sypro Orange thermal shift Tm; thermal shift relative to vanadate control, % at 40 µM; 25% of 1,500 active;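 active = substances whose mean melting-temperature shift, as a percentage of the reference inhibitor's shift, reaches about 5.3%, limit read from the data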
DNMT1 interf DR – counter-screen for DNMT1 inhibitors: spectral interference, dose response; shares compounds with DNMT1 inh; molecular beacon fluorescence; IC50, µM; 200 tested, under 10 active; AID 602382; call rule not given here
DNMT1 confirm – DNMT1 inhibition confirmation, single concentration; DNMT1 molecular beacon HinP1I cleavage, fluorescence; inhibition, % at 10 µM; 8% of 2,300 active; shares compounds with DNMT1 inh; AID 602385;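 active = average inhibition of at least 30% in the single-concentration confirmation test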
Beacon interf – beacon fluorescence artifact counter-screen; shares compounds with DNMT1 inh; DNMT1 molecular beacon spectral interference counterscreen, fluorescence 485/520; activation (fluorescence interference), % at 10 µM; 1% of 2,300 active; AID 602387;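 active = activation of at least 30% at 10 µM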;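 also: DNMT1 catalytic domain with a HinP1I cleavage step and a FAM/dabcyl DNA beacon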
Of the large screens only hits and unclear results are named; the others gave an inactive call (follow-up assays come after a bar, where shown). Compounds with a hit are over-represented: about 1.7% of the library has one in this group of screens.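 The calls were made as follows, unless noted: active = inhibition of at least 30% at 20 µM; inactive = the rest.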

O=C(Nc1cc(F)ccc1F)N1CC(=O)N2[C@@H](CO)[C@@H](c3ccc(C#CC4CCCC4)cc3)[C@@H]2C1	none (no result: DNMT1 inh, Scp1 inh, STEP inh, SUMO1 PPI mod, LMPTP block)
Cc1ccc(C=C2C(=O)c3ccccc3C2=O)o1	DNMT1 inh 70, Scp1 inh 55 (no result: CASP6 VEID inh) | Scp-1 conf 59 | MG interference inactive | Scp-1 Tm shift 6.2 | DNMT1 confirm inactive | Beacon interf inactive
O=C(Nc1ccc(C(F)(F)F)cc1)c1ccc2nc[nH]c2c1	none
Cc1c(NC(=O)CN2C(=O)NC3(CCCC3)C2=O)c(=O)n(-c2ccccc2)n1C	none
Cc1csc2c(=O)sc(NC(=O)c3ccco3)nc12	none
O=C(/C=C/c1ccco1)NCC1OCCc2ccccc21 (stereo not given)	DNMT1 inh 56, Scp1 inh 91 | Scp-1 conf 62 | MG interference inactive | Scp-1 Tm shift inactive | DNMT1 confirm inactive | Beacon interf inactive
Cc1oc(C)c2c(=O)ccc3c(c12)OC(N)=C(C#N)C3c1ccccc1 (stereo not given)	none (no result: CASP6 VEID inh)
COc1ccc(C(=O)N/N=C/c2ccc(OC(=O)c3cccc4ccccc34)c([N+](=O)[O-])c2)cc1	DNMT1 inh 53, Scp1 inh 92 | Scp-1 conf 65 | MG interference inactive | Scp-1 Tm shift 6.6 | DNMT1 confirm inactive | Beacon interf inactive
C=CCn1c(SCC(=O)N2CCOCC2)nc2scc(-c3ccco3)c2c1=O	DNMT1 inh 77, Scp1 inh 73 (no result: CASP6 VEID inh) | Scp-1 conf inactive | MG interference inactive | DNMT1 confirm inactive | Beacon interf inactive
O=C(O)C1C2C=CC(CC2)C1C(=O)O (stereo not given)	DNMT1 inh 77, Scp1 inh 102 (no result: CASP6 VEID inh) | Scp-1 conf 72 | MG interference inactive | Scp-1 Tm shift inactive | DNMT1 confirm inactive | Beacon interf inactive
Cc1ccc(C2=NN(C(=O)CCC(=O)O)C(c3cccc([N+](=O)[O-])c3)C2)cc1 (stereo not given)	none
COCCn1c(C)cc(C(=O)COC(=O)c2cc3c(s2)CCC3)c1C	DNMT1 inh 105, Scp1 inh 52 (no result: CASP6 VEID inh) | Scp-1 conf 70 | MG interference inactive | Scp-1 Tm shift inactive | DNMT1 confirm inactive | Beacon interf inactive
COC(=O)N/N=C/c1ccc(OC(=O)/C=C/c2ccco2)cc1	DNMT1 inh 53, Scp1 inh 56 | Scp-1 conf inactive | MG interference inactive | DNMT1 confirm inactive | Beacon interf inactive
O=C(COC(=O)c1cc2c(s1)CCC2)Nc1ccc(F)cc1	DNMT1 inh 66, Scp1 inh 68 | Scp-1 conf 74 | MG interference inactive | Scp-1 Tm shift inactive | DNMT1 interf DR inactive | DNMT1 confirm inactive | Beacon interf inactive
N#Cc1ccccc1S(=O)(=O)N1CCN(C(=O)C2COc3ccccc3O2)CC1 (stereo not given)	DNMT1 inh 67, Scp1 inh 74 | Scp-1 conf 73 | MG interference inactive | Scp-1 Tm shift inactive | DNMT1 confirm inactive | Beacon interf inactive
Cc1ccc2nc(NC(=O)c3ccco3)sc2c1	none (no result: CASP6 VEID inh)
CCOc1nc(NC(=O)NC(=O)c2ccccc2)nc(-c2ccccc2)n1	DNMT1 inh 73 | DNMT1 confirm inactive | Beacon interf inactive
C=C(C)CCOC(=O)C(CC(=O)O)NCc1ccco1 (stereo not given)	DNMT1 inh 63, Scp1 inh 86 | Scp-1 conf 67 | MG interference inactive | Scp-1 Tm shift inactive | DNMT1 confirm inactive | Beacon interf inactive
Cc1cccc(C(=O)NNC(=O)c2cc3cc4ccccc4nc3s2)c1	none (no result: CASP6 VEID inh)
C=CCn1c(O)c(N=NC(=O)c2ccccc2NS(=O)(=O)c2cccs2)c2ccccc21	none
CCOc1nc(NC(=O)NS(=O)(=O)Oc2ccccc2Cl)nc(-c2ccccc2)n1	none (no result: CASP6 VEID inh)
COc1ccc2[nH]c(=O)cc(C(=O)O)c2c1	DNMT1 inh 58, Scp1 inh 69 | Scp-1 conf 73 | MG interference inactive | Scp-1 Tm shift inactive | DNMT1 confirm inactive | Beacon interf inactive
Cc1cc(=O)[nH]c(N/N=C/C=C/c2ccccc2)n1	none
Cc1ccc2c(CC(=O)OCc3cc(=O)n4c(n3)sc3ccccc34)coc2c1	DNMT1 inh 105, Scp1 inh 66 (no result: CASP6 VEID inh) | Scp-1 conf 68 | MG interference inactive | Scp-1 Tm shift inactive | DNMT1 confirm inactive | Beacon interf inactive
Cc1ccc(S(=O)(=O)N(C)c2ccc(OC(C)C(=O)N(C)c3ccccc3)cc2)cc1 (stereo not given)	DNMT1 inh 79 | DNMT1 confirm inactive | Beacon interf inactive
CCOc1ccc(CCNC(=O)C2CC(C)=CCC2C(=O)O)cc1OCC (stereo not given)	DNMT1 inh 53, Scp1 inh 87, SUMO1 PPI mod 56, CASP6 VEID inh 36 | Scp-1 conf 58 | MG interference inactive | Scp-1 Tm shift inactive | DNMT1 confirm inactive | Beacon interf inactive
O=C1c2cccc3cccc(c23)C(=O)N1/N=C/c1ccc(O)cc1O	none (no result: CASP6 VEID inh)
NC(=O)COC(=O)c1c2c(nc3ccccc13)CCC2	none
Cc1cccc(CSc2nncc(=O)[nH]2)c1	none (no result: CASP6 VEID inh)
O=[N+]([O-])c1ccc(Cl)c(S(=O)(=O)Nc2ccc(-c3ccc(N4CCOCC4)nn3)cc2)c1	none
O=C(O)C1=CCC=CC1C(=O)O (stereo not given)	DNMT1 inh 99, SUMO1 PPI mod 69, CASP6 VEID inh 68 (no result: Scp1 inh) | DNMT1 confirm inactive | Beacon interf inactive
Cc1cc2c(cc1C)[n+](C)cn2CC(O)COCc1ccccc1 (stereo not given)	none (no result: CASP6 VEID inh)
Cc1ccc(S(=O)(=O)N2[C@@H](c3ccc4c(c3)OCO4)C(C(=O)O)=C[C@H]2CC2CCCC2)cc1	none
